Values after ≈ are worked out from the molar mass of the structure shown.
Columns and labels:
[1] = tested on: Candida albicans; assay: Antifungal activity against Candida albicans; type: functional; conditions: CA-6
Procedure, shortened: (§1)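 Broth microdilution per NCCLS M27-A in RPMI 1640 buffered with 0.165 M MOPS, pH 7. Strains were C. albicans CA-6 (vaginal clinical isolate) and C. krusei ATCC 6258. Inocula came from 24 h cultures on Sabouraud dextrose agar at 28 °C, washed in saline and counted by hemocytometer. Serial dilutions ran 0.9–500 µg/mL. MIC was the lowest concentration giving 80% turbidity reduction versus drug-free control.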

[2] = tested on: Pichia kudriavzevii; assay: Antifungal activity against Candida krusei; type: functional; conditions: 6258; procedure, shortened: as §1
[3] = tested on: Mus musculus; assay: Survival of mouse administered at 14 mg/kg/day, ip; type: functional, CD1; conditions: route intraperitoneal
Procedure, shortened: (§2)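 Female CD1 mice (8–10 weeks, 25–30 g), 10 per group, infected iv via lateral tail vein with 1×10^5 C. albicans CA-6 cells (24 h Sabouraud culture at 28 °C, saline-washed). Dosing was ip at 14 mg/kg in DMSO/H2O (1:4), 2 h before infection and then daily for 8 days. Median survival time was compared by Mann–Whitney U test, and dead/total was counted at day 30.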

[4] = tested on: Mus musculus; assay: Median survival time in mouse at 14 mg/kg/day, ip; type: functional, CD1; conditions: route intraperitoneal; procedure, shortened: as §2

Row | SMILES | MIC [1] [µg/mL] | MIC [2] [µg/mL] | Survival [3] [days] | MST [4] [days]
1 | CN1C(=O)CSc2ccc(C(O)Cn3ccnc3)cc21 (stereo not drawn) | 62.5 (≈ 216 µM) | 250 (≈ 864 µM) |  | 
2 | CN1C(=O)COc2ccc(C(Cn3ccnc3)OCc3ccc(Cl)cc3)cc21 (stereo not drawn) | 7.8 (≈ 19.6 µM) | 15.6 (≈ 39.2 µM) |  | 
3 | CCCCC1Oc2ccc(C(O)Cn3ccnc3)cc2N(C)C1=O (stereo not drawn) | 125 (≈ 379 µM) | 125 (≈ 379 µM) | 9 | 14
4 | CCCCOC1Sc2ccc(C(O)Cn3ccnc3)cc2N(C)C1=O (stereo not drawn) | 31.2 (≈ 86.3 µM) | 125 (≈ 346 µM) | 9 | 14
5 | CCCCC1Sc2ccc(C(O)Cn3ccnc3)cc2N(C)C1=O (stereo not drawn) | 31.2 (≈ 90.3 µM) | 250 (≈ 724 µM) | 9 | 14
6 | CN1C(=O)CSc2ccc(C(Cn3ccnc3)OCc3ccc(Cl)cc3)cc21 (stereo not drawn) | < 1.8 | 15.6 (≈ 37.7 µM) |  | 
7 | CCCCOC1Oc2ccc(C(O)Cn3ccnc3)cc2N(C)C1=O (stereo not drawn) | 125 (≈ 362 µM) | 31.2 (≈ 90.3 µM) | 4 | 12
8 | CN1C(=O)COc2ccc(C(O)Cn3ccnc3)cc21 (stereo not drawn) | 250 (≈ 915 µM) | 31.2 (≈ 114 µM) |  | 
9 | OC(Cn1cncn1)(Cn1cncn1)c1ccc(F)cc1F [FLUCONAZOLE] | < 1.8 | 62.5 (≈ 204 µM) | 23 | >30

Reference: ChEMBL document CHEMBL1141215, “Design, synthesis, and microbiological evaluation of new Candida albicans CYP51 inhibitors” (2005)
